Compound activity from PubChem BioAssay.
Only some compounds are listed: those with a hit (about 4.3% of all), similar ones and a draw of the others.
TAAR1 ag – human TAAR1 agonists, primary screen, Fluo-8 calcium fluorescence, CHO RD-HGA16 cells; activation, % at 3 µM; actives 0.99% (n = 360,000); vehicle wells 0%, saturating PEA agonist 100%; AID 624467, 2012; Trace amine-associated receptor 1 (Homo sapiens), Q96RJ0;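 active = activation above the mean activation of all test compounds in the run plus 3 SD, cut at about 38% in these data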
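Test system: RD-HGA16 (CHO) cells co-expressing Gα16 and hTAAR1 / Benchmarks: DMSO vehicle as 0%, PEA at EC100 as 100% / Repeats: no replicates (n 1) / Measure: % activation from peak over basal fluorescence ratio, DMSO-to-PEA scaled / Timing: 17-24 h plating, Fluo-8 75 min 37 °C, 30 min RT / Technique: kinetic Fluo-8 calcium fluorescence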
TAAR1 antagonist – human TAAR1 antagonists, primary screen, Fluo-8 calcium fluorescence, CHO RD-HGA16 cells. AID 624466, 2012. antagonist. Trace amine-associated receptor 1 (Homo sapiens), Q96RJ0. inhibition, % at 3 µM. actives 1.5% (n = 360,000);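 active = inhibition above a per-plate cutoff, the mean inhibition of test compounds on that plate plus 3 SD, cut at about 49% in these data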
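Assay system: CHO-derived RD-HGA16 cells stably expressing human TAAR1 plus Gα16. Timing: 140 s kinetic read after compound, 140 s after agonist. Technique: kinetic Fluo-8 calcium fluorescence measurement. Measure: % inhibition of agonist calcium response.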
MC4R antagonist – MC4R antagonists of cAMP signaling, primary screen, cell-based, TR-FRET, antagonist arm of biased-ligand search; Melanocortin receptor 4 (Homo sapiens), P32245; MC4R-expressing cells, MTII-stimulated cAMP, LANCE TR-FRET; inhibition, % at 6.5 µM; actives 0.48% (n = 360,000); AID 540295, 2011;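 active = inhibition above its plate's cutoff, the mean of tested wells on that plate plus 3 SD, cut at about 29% in these data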
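Material – human MC4R-expressing U2OS cells · Repeats – no replicates · Detection – TR-FRET with Eu-cAMP and labeled anti-cAMP, 671 nm · Times – compound 30 min, challenge 1 h, detection 1 h · Compound – single nominal compound dose of 6.5 µM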
Beta2AR agonist – beta2AR agonists driving receptor internalization, primary screen, cell-based, FAP fluorogen, flow cytometry; Beta-2 adrenergic receptor (Homo sapiens), P07550; Am2.2-beta2AR cells; response, % (no concentration beside the values); actives 0.43% (n = 340,000); AID 504454, 2011;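 active = response above a set limit, near 3 SD of response in nonfluorescent compounds, cut at about 42% in these data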
HTR2A ag – mouse Htr2a agonists via beta-arrestin recruitment, primary screen, cell-based, luminescence; AID 624169, 2012; CHO-K1 mHTR2A beta-arrestin complementation; percent of 30 µM serotonin response; actives 0.66% (n = 360,000); activation, % at 7.6 µM;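 active = activation above a run cutoff, the mean activation of all tested compounds plus 3 SD, cut at about 14% in these data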
Target sequence (P35363 whole entry, looked up): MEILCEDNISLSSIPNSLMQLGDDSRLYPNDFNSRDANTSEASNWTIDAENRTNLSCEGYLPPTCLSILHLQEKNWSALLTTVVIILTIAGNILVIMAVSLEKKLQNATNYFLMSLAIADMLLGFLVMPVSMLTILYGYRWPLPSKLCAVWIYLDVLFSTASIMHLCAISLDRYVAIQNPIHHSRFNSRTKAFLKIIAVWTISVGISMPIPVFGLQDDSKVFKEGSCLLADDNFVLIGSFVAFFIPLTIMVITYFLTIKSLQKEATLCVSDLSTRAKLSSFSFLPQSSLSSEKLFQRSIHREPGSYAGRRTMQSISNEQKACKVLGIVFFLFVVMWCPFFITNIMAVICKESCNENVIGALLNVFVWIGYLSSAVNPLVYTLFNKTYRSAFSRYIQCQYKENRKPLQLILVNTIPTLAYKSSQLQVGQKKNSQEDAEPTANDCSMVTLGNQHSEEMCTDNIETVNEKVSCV
MC4R ag barr – MC4R agonists recruiting beta-arrestin, primary screen, cell-based, luminescence, agonist arm of biased-ligand search; Melanocortin receptor 4 (Homo sapiens), P32245; U2OS MC4R beta-arrestin complementation; percent of melanotan II response, DMSO zero; activation, % at 8.9 µM; actives 0.98% (n = 360,000); AID 540308, 2011;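 active = activation above a per-plate cutoff, the mean activation of sample wells on that plate plus 3 SD, cut at about 8% in these data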
OPRM1 ag – OPRM1 agonists via beta-arrestin recruitment, confirmation, counter-screen for mouse HTR2A agonist project, cell-based, luminescence, single concentration; AID 624380, 2012; U2OS OPRM1 beta-arrestin PathHunter; DMSO 0%, DAMGO 9.3 µM 100%; activation, % at 9.3 µM; shares compounds with HTR2A ag; actives 5.3% (n = 2,300);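 active = mean activation above the mean of DMSO-only wells plus 3 SD, cut at about 0.5% in these data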
HTR2A ag conf – mouse HTR2A agonists, beta-arrestin recruitment, confirmation, cell-based, luminescence, CHO-K1 PathHunter, triplicate | shares compounds with HTR2A ag | DMSO 0%, 30 µM serotonin 100% | activation, % at 7.6 µM | actives 19% (n = 2,300);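 active = mean activation across triplicates above the hit threshold derived in the original primary screen, cut at about 15% in these data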
Large screens that a line does not name were inactive (follow-up assays come after a bar, where shown).

CCc1ccc(OC(C)C(=O)N(Cc2ccco2)C2CCS(=O)(=O)C2)cc1 (configuration not stated)	HTR2A ag 23.0 | OPRM1 ag inactive | HTR2A ag conf inactive
CC(C)(C)NC(=O)N1CCN(c2nc(-c3ccccc3)ns2)CC1	HTR2A ag 15.5 | OPRM1 ag inactive | HTR2A ag conf inactive
CCCCCCC(=O)NC1CCCCN(C)C1=O (configuration not stated)	none (no result: MC4R antagonist, Beta2AR agonist, HTR2A ag, MC4R ag barr)
OCC1(Cc2cccc(C(F)(F)F)c2)CCN(Cc2cc3ccccc3o2)CC1	HTR2A ag 24, MC4R ag barr 9.2 | OPRM1 ag inactive | HTR2A ag conf 64
O=C(NC1(C(F)(F)F)NC(=O)N(c2ccc(F)cc2)C1=O)c1cccs1 (configuration not stated)	HTR2A ag 18.2 | OPRM1 ag inactive | HTR2A ag conf inactive
CN(C)S(=O)(=O)NC(=O)C1=C(N2CCCC2)COC1=O	HTR2A ag 23.0 | OPRM1 ag inactive | HTR2A ag conf inactive
Cc1ccccc1-n1ncc(C(C)NS(=O)(=O)c2sccc2C)c1C (configuration not stated)	HTR2A ag 14.8 | OPRM1 ag inactive | HTR2A ag conf inactive
COc1cc(NC(=O)c2ccc3c(SCC(=O)O)c4c(nc3c2)CCCC4)cc(OC)c1OC	HTR2A ag 14.9 | OPRM1 ag inactive | HTR2A ag conf inactive
Cc1ccc(C(=O)N=c2sccn2C)cc1C	HTR2A ag 18 | OPRM1 ag inactive | HTR2A ag conf inactive
Cc1ccnc2nc(C(=O)OCC(=O)N(CC(C)C)C3CCS(=O)(=O)C3)nn12 (configuration not stated)	none
CCCNC(=O)c1onc(CSc2ccc(Cl)cc2)c1C(=O)NC(C)C	none
CCOC(=O)c1[nH]c(=S)n(-c2ccccc2)c1C(=O)OCC	none (no result: Beta2AR agonist)
CCc1ccc(NC(=O)Cn2nnc(C(=O)NCCc3ccc(OC)c(OC)c3)c2N)cc1	HTR2A ag 16.5 | OPRM1 ag inactive | HTR2A ag conf inactive
Nc1ccc(F)c(CN2CCN(c3ncc(Cc4ccccc4)cn3)CC2)c1	none (no result: MC4R antagonist, Beta2AR agonist, HTR2A ag, MC4R ag barr)
Cc1ccc(N2CC(=O)N(NC(=O)CN3CCN(c4ccccc4)CC3)CC2=O)cc1	none
CC(NC(=O)c1ccccc1Cl)c1ccc(-n2ccnc2)cc1 (configuration not stated)	none
COc1ccccc1C(=O)NCCC(=O)NNC(=O)Cn1ccc(C(F)(F)F)n1	none
COc1ccc(N2CCN(C(=O)c3ccc(CNS(=O)(=O)c4cc(C)ccc4C)cc3)CC2)cc1	HTR2A ag 25 | OPRM1 ag inactive | HTR2A ag conf inactive
Cc1cccc(-n2ncc3c2CCCC3NC(=O)C2(C(N)=O)CC2)c1C (configuration not stated)	HTR2A ag 15 | OPRM1 ag inactive | HTR2A ag conf inactive
O=C1NC(=O)C2(CCCc3ccc(N(CCO)CCO)cc32)N1 (configuration not stated)	none (no result: MC4R antagonist, Beta2AR agonist, HTR2A ag, MC4R ag barr)
Cc1ccc(CNC(=O)c2ccc(N3CCC4(CC3)CC(c3cccc(Br)c3)=NO4)c([N+](=O)[O-])c2)cc1	HTR2A ag 14.4 | OPRM1 ag inactive | HTR2A ag conf inactive
C[C@@H]1CN([C@@H](C)CO)C(=O)c2cccc(NC(=O)c3nc4ccccc4s3)c2O[C@@H]1CN(C)CC1CC1	none
CCN(CC)S(=O)(=O)c1cccc(NC(=O)CN2C(=O)c3ccc([N+](=O)[O-])cc3C2=O)c1	HTR2A ag 18.1 | OPRM1 ag inactive | HTR2A ag conf inactive
CSc1ccccc1NC(=O)c1cccc(S(=O)(=O)N2CCN(C)CC2)c1	none
O=C1C=C(c2cccc3c2Oc2ccccc2S3)C[C@@H](c2ccc3c(c2)OCO3)C1	none (no result: MC4R antagonist, Beta2AR agonist, HTR2A ag, MC4R ag barr)
O=C(COc1ccccc1)NC1CCSC1=O (configuration not stated)	HTR2A ag 21 | OPRM1 ag inactive | HTR2A ag conf inactive
CC(C)(C)CC(=O)Nc1nnc(-c2cccs2)s1	none
NC(=O)c1ccc(NCCc2cccs2)cc1	none (no result: MC4R antagonist, Beta2AR agonist, MC4R ag barr)
CC(C)Oc1ccc(CN2CCC2(C)C(=O)Nc2cccc3cccnc23)cc1 (configuration not stated)	none (no result: Beta2AR agonist)
COc1cc(OC)nc(NC(=O)CS(=O)(=O)c2ccccc2)n1	HTR2A ag 15.7 | OPRM1 ag inactive | HTR2A ag conf inactive
COc1ccccc1CNC(=O)c1cc(C2CC2)nc2c1cnn2C(C)C	none
OCC[C@@H]1C[C@H](O)[C@@H](O)[C@]2(OCCc3cc(C(F)(F)F)ccc32)O1	none (no result: Beta2AR agonist)
OCC[C@@H]1C[C@H](O)[C@@H](O)[C@@]2(OCCCc3cc(C(F)(F)F)ccc32)O1	HTR2A ag 15 (no result: MC4R antagonist, Beta2AR agonist, MC4R ag barr) | OPRM1 ag inactive | HTR2A ag conf inactive
CC(O)[C@@]1(O)CC[C@H]2[C@@H]3CC[C@H]4C[C@@H](O)CC[C@]4(C)C3=CC[C@@]21C (some centres not stated)	none
CCN(C(=O)CSc1nnc(-c2ccccc2C)n1C)c1c(N)n(Cc2ccccc2)c(=O)[nH]c1=O	HTR2A ag 14 | OPRM1 ag inactive | HTR2A ag conf inactive
O=C(CN1CCc2ccccc21)NN1CC(=O)N(c2ccccc2)CC1=O	HTR2A ag 19 | OPRM1 ag inactive | HTR2A ag conf inactive
CC(C)(C)NC(=O)C(c1ccnc2ccccc12)n1c(=O)c(-c2ccco2)nc2ccccc21 (configuration not stated)	none (no result: MC4R antagonist, Beta2AR agonist, MC4R ag barr)
Cc1ccc(CN2CCNC(=O)C2CC(=O)O)o1 (configuration not stated)	HTR2A ag 21.4 | OPRM1 ag inactive | HTR2A ag conf inactive
COc1ccc(CN2C(=O)C(CC(=O)NC3CCCC3)CC(C(=O)N(C)C)=C2C)cc1 (configuration not stated)	HTR2A ag 30.0 (no result: Beta2AR agonist) | OPRM1 ag inactive | HTR2A ag conf inactive
COc1cc2c(c(OC)c1OC)CC(c1ccccc1)=C(c1ccccc1)CC2NC(=O)C(F)(F)F (configuration not stated)	none (no result: MC4R antagonist, Beta2AR agonist, HTR2A ag, MC4R ag barr)
O=C(Oc1c(CN2CCOCC2)cc(Cl)c2cccnc12)c1cccs1	none
COc1ccc(S(=O)(=O)NC(C)C(=O)NCc2cccnc2)cc1C (configuration not stated)	HTR2A ag 15 | OPRM1 ag inactive | HTR2A ag conf inactive
CCCS(=O)(=O)NC(=O)C1(C)CCN(C(=O)c2cc(F)cc(F)c2)C1 (configuration not stated)	HTR2A ag 14.7 (no result: Beta2AR agonist) | OPRM1 ag inactive | HTR2A ag conf inactive
